# Reference: ChEMBL document CHEMBL3098128, “Design and synthesis of tamoxifen derivatives as a selective estrogen receptor down-regulator” (Bioorg Med Chem Lett, 2014)
# Activity calls are given as the source filed them. The calls are words filed in the database; no cut-off is given here.
# How the values were obtained:
# MCF7 [1] = experiment: Downregulation of ERalpha protein levels in human MCF7 cells at 10 uM after 6 hrs by Western blot method; format: functional, cell-based
# How it was run: (§1)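 MCF-7 breast cancer cells were incubated with compound or DMSO vehicle for 6 h. Compound was given at 10 µM in single-dose comparisons, or at 1 to 30 µM in the dose series. Whole-cell protein was extracted and ERα protein level was assessed by Western blotting.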
# [2] = molecular target: T1, Estrogen receptor (Homo sapiens) (UniProt P03372); experiment: Antagonist activity at ERalpha in human MCF7 cells assessed as inhibition of E2-induced pS2 mRNA expression after 9 hrs by RT-PCR analysis; format: cell-based
# T1 sequence (whole entry): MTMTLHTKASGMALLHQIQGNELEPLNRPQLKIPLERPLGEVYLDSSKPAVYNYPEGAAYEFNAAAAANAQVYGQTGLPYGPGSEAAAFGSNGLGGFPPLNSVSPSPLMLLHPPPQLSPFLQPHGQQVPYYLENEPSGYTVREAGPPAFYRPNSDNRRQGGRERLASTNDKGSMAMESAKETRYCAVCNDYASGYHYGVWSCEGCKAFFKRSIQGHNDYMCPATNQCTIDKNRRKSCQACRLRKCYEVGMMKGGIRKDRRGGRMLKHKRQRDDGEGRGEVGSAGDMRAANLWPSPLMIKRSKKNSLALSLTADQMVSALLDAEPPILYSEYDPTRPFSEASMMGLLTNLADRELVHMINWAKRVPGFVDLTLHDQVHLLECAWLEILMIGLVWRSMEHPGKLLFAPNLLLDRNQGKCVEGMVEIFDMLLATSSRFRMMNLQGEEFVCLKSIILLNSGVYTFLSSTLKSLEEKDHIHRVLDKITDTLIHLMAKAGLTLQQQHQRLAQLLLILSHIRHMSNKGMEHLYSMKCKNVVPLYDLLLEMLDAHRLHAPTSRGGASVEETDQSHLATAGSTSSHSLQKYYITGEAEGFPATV
# How it was run: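 MCF-7 cells treated with compound across 0.1 to 10 µM, with or without 10 nM E2, for 9 h. Total RNA was extracted and reverse-transcribed. pS2 mRNA was quantified by real-time PCR.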
# MCF7 [3] = experiment: Downregulation of ERalpha protein levels in human MCF7 cells at 10 uM after 6 hrs by Western blot method in presence of proteasome inhibitor MG132; format: functional, cell-based
# MCF7 [4] = experiment: Downregulation of ERalpha protein levels in human MCF7 cells after 6 hrs by Western blot method; format: functional, cell-based; how it was run: as §1
# MCF7 [5] = experiment: Downregulation of ERalpha protein levels in human MCF7 cells at 30 uM after 6 hrs by Western blot method; format: functional, cell-based; how it was run: as §1
# MCF7 [6] = experiment: Upregulation of ERalpha protein levels in human MCF7 cells at 10 uM after 6 hrs by Western blot method; format: functional, cell-based
# How it was run: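 MCF-7 human breast cancer cells exposed to 10 µM compound or DMSO vehicle for 6 h. Whole-cell protein extracted, and ERα protein level assessed by Western blotting against the DMSO-treated control.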
# MCF7 [7] = experiment: Downregulation of ERalpha protein levels in human MCF7 cells at 1 to 30 uM after 6 hrs by Western blot method; format: functional, cell-based; how it was run: as §1
compound,measurement,setting,value
CCCCCCCCCCCCN(CCCCCCCCCCCC)CCOc1ccc(/C(=C(/CC)c2ccccc2)c2ccc(O)cc2)cc1,Activity,MCF7 [1],inactive
CCCCCCCCCCCCN(C)CCOc1ccc(/C(=C(/CC)c2ccccc2)c2ccc(O)cc2)cc1,Activity,MCF7 [1],inactive
CCCCCCCCCCCCNCCOc1ccc(/C(=C(/CC)c2ccccc2)c2ccc(O)cc2)cc1,inhibition,[2],Dose-dependent effect
same,Activity,MCF7 [3],inactive
same,Activity,MCF7 [1],Active
same,Activity,MCF7 [4],Dose-dependent effect
same,Activity,MCF7 [5],Active
CC/C(=C(\c1ccc(O)cc1)c1ccc(OCCNC)cc1)c1ccccc1,Activity,MCF7 [6],Active
CCC(=C(c1ccc(O)cc1)c1ccc(OCCN(C)C)cc1)c1ccccc1,Activity,MCF7 [6],Active
CCCCCCNCCOc1ccc(/C(=C(/CC)c2ccccc2)c2ccc(O)cc2)cc1,Activity,MCF7 [1],inactive
same,Activity,MCF7 [7],inactive
CCCCCCCCCCCCCCCCCCNCCOc1ccc(/C(=C(/CC)c2ccccc2)c2ccc(O)cc2)cc1,Activity,MCF7 [1],inactive
